Measured values taken from publication PMC6500982 (Cancer Science, 2019).

Assay: Safety and tolerability
Type: in vivo, human
Outline: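 Patients (enrolled January 2015–February 2016) received oral test compound in four cohorts: 160, 320 or 480 mg QD, or 300 mg BID. Dosing continued until progression, unacceptable AEs or consent withdrawal. AEs were graded by CTCAE v4.0, alongside laboratory tests, vital signs and ECGs. The safety population was all patients receiving ≥1 dose.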

[1] = Japanese patients with B‐cell NHL and CLL

CC#CC(=O)N1CC[C@@H](n2c(=O)n(-c3ccc(Oc4ccccc4)cc3)c3c(N)ncnc32)C1 [tirabrutinib]
Myalgia, Any grade (320 mg QD N = 3): 0 n (%) | Myalgia, Grade ≥3 (320 mg QD N = 3): 0 n (%) | Nasopharyngitis, Any grade (320 mg QD N = 3): 0 n (%) | Nasopharyngitis, Grade ≥3 (320 mg QD N = 3): 0 n (%) | Nausea, Any grade (320 mg QD N = 3): 0 n (%) | Nausea, Grade ≥3 (320 mg QD N = 3): 0 n (%) | Neutropenia, Any grade (320 mg QD N = 3): 2 (66.7) n (%) | Neutropenia, Grade ≥3 (320 mg QD N = 3): 2 (66.7) n (%) | Pharyngitis, Any grade (320 mg QD N = 3): 0 n (%) | Pharyngitis, Grade ≥3 (320 mg QD N = 3): 0 n (%) | Pyrexia, Any grade (320 mg QD N = 3): 0 n (%) | Pyrexia, Grade ≥3 (320 mg QD N = 3): 0 n (%) | Rash, Any grade (320 mg QD N = 3): 2 (66.7) n (%) | Rash, Grade ≥3 (320 mg QD N = 3): 0 n (%) | Thrombocytopenia, Any grade (320 mg QD N = 3): 1 (33.3) n (%) | Thrombocytopenia, Grade ≥3 (320 mg QD N = 3): 0 n (%) | Upper respiratory tract inflammation, Any grade (320 mg QD N = 3): 1 (33.3) n (%) | Upper respiratory tract inflammation, Grade ≥3 (320 mg QD N = 3): 0 n (%) | Vomiting, Any grade (320 mg QD N = 3): 1 (33.3) n (%) | Vomiting, Grade ≥3 (320 mg QD N = 3): 0 n (%) | All AEs, Any grade (480 mg QD N = 4): 4 (100.0) n (%) | All AEs, Grade ≥3 (480 mg QD N = 4): 2 (50.0) n (%) | Anemia, Any grade (480 mg QD N = 4): 2 (50.0) n (%) | Anemia, Grade ≥3 (480 mg QD N = 4): 1 (25.0) n (%) | Arthralgia, Any grade (480 mg QD N = 4): 0 n (%) | Arthralgia, Grade ≥3 (480 mg QD N = 4): 0 n (%) | Aspartate aminotransferase increased, Any grade (480 mg QD N = 4): 1 (25.0) n (%) | Aspartate aminotransferase increased, Grade ≥3 (480 mg QD N = 4): 0 n (%) | Constipation, Any grade (480 mg QD N = 4): 1 (25.0) n (%) | Constipation, Grade ≥3 (480 mg QD N = 4): 0 n (%) | Cystitis, Any grade (480 mg QD N = 4): 0 n (%) | Cystitis, Grade ≥3 (480 mg QD N = 4): 0 n (%) | Diarrhea, Any grade (480 mg QD N = 4): 0 n (%) | Diarrhea, Grade ≥3 (480 mg QD N = 4): 0 n (%) | Dysgeusia, Any grade (480 mg QD N = 4): 1 (25.0) n (%) | Dysgeusia, Grade ≥3 (480 mg QD N = 4): 0 n (%) | Gamma‐glutamyltransferase increased, Any grade (480 mg QD N = 4): 0 n (%) | Gamma‐glutamyltransferase increased, Grade ≥3 (480 mg QD N = 4): 0 n (%) | Headache, Any grade (480 mg QD N = 4): 0 n (%) | Headache, Grade ≥3 (480 mg QD N = 4): 0 n (%) | Hypokalemia, Any grade (480 mg QD N = 4): 2 (50.0) n (%) | Hypokalemia, Grade ≥3 (480 mg QD N = 4): 0 n (%) | Hypophosphatemia, Any grade (480 mg QD N = 4): 2 (50.0) n (%) | Hypophosphatemia, Grade ≥3 (480 mg QD N = 4): 1 (25.0) n (%) | Insomnia, Any grade (480 mg QD N = 4): 0 n (%) | Insomnia, Grade ≥3 (480 mg QD N = 4): 0 n (%) | Leukopenia, Any grade (480 mg QD N = 4): 0 n (%) | Leukopenia, Grade ≥3 (480 mg QD N = 4): 0 n (%) | Lymphopenia, Any grade (480 mg QD N = 4): 1 (25.0) n (%) | Lymphopenia, Grade ≥3 (480 mg QD N = 4): 0 n (%) | Malaise, Any grade (480 mg QD N = 4): 1 (25.0) n (%) | Malaise, Grade ≥3 (480 mg QD N = 4): 0 n (%) | Myalgia, Any grade (480 mg QD N = 4): 0 n (%) | Myalgia, Grade ≥3 (480 mg QD N = 4): 0 n (%) | Nasopharyngitis, Any grade (480 mg QD N = 4): 0 n (%) | Nasopharyngitis, Grade ≥3 (480 mg QD N = 4): 0 n (%) | Nausea, Any grade (480 mg QD N = 4): 1 (25.0) n (%) | Nausea, Grade ≥3 (480 mg QD N = 4): 0 n (%) | Neutropenia, Any grade (480 mg QD N = 4): 1 (25.0) n (%) | Neutropenia, Grade ≥3 (480 mg QD N = 4): 1 (25.0) n (%) | Pharyngitis, Any grade (480 mg QD N = 4): 0 n (%) | Pharyngitis, Grade ≥3 (480 mg QD N = 4): 0 n (%) | Pyrexia, Any grade (480 mg QD N = 4): 0 n (%) | Pyrexia, Grade ≥3 (480 mg QD N = 4): 0 n (%) | Rash, Any grade (480 mg QD N = 4): 2 (50.0) n (%) | Rash, Grade ≥3 (480 mg QD N = 4): 0 n (%) | Thrombocytopenia, Any grade (480 mg QD N = 4): 1 (25.0) n (%) | Thrombocytopenia, Grade ≥3 (480 mg QD N = 4): 0 n (%) | Upper respiratory tract inflammation, Any grade (480 mg QD N = 4): 0 n (%) | Upper respiratory tract inflammation, Grade ≥3 (480 mg QD N = 4): 0 n (%) | Vomiting, Any grade (480 mg QD N = 4): 2 (50.0) n (%) | Vomiting, Grade ≥3 (480 mg QD N = 4): 0 n (%) | Patients with DLT (grade 3 pneumonitis) (Cohort 4 (300 mg BID), WM patient): 1 patient | Tolerability [1]: well tolerated | Tolerability confirmed up to (dose) [1]: up to 300 mg BID | Tolerability (Japanese patients with B‐cell NHL and CLL, listed as Tirabrutinib): generally well tolerated | Serious AEs reported as study drug‐related (Mallory‐Weiss syndrome, de novo reactivation of HBV, acute myeloid leukemia, pneumonitis (1 patient each)): 4 | All AEs, Any grade (Total (all cohorts) N = 17): 17 (100.0) n (%) | All AEs, Grade ≥3 (Total (all cohorts) N = 17): 8 (47.1) n (%) | Anemia, Any grade (Total (all cohorts) N = 17): 3 (17.6) n (%) | Anemia, Grade ≥3 (Total (all cohorts) N = 17): 2 (11.8) n (%) | Arthralgia, Any grade (Total (all cohorts) N = 17): 3 (17.6) n (%) | Arthralgia, Grade ≥3 (Total (all cohorts) N = 17): 0 n (%) | Aspartate aminotransferase increased, Any grade (Total (all cohorts) N = 17): 2 (11.8) n (%) | Aspartate aminotransferase increased, Grade ≥3 (Total (all cohorts) N = 17): 0 n (%) | Constipation, Any grade (Total (all cohorts) N = 17): 3 (17.6) n (%) | Constipation, Grade ≥3 (Total (all cohorts) N = 17): 0 n (%) | Cystitis, Any grade (Total (all cohorts) N = 17): 2 (11.8) n (%) | Cystitis, Grade ≥3 (Total (all cohorts) N = 17): 0 n (%) | Diarrhea, Any grade (Total (all cohorts) N = 17): 3 (17.6) n (%) | Diarrhea, Grade ≥3 (Total (all cohorts) N = 17): 0 n (%) | Dysgeusia, Any grade (Total (all cohorts) N = 17): 2 (11.8) n (%) | Dysgeusia, Grade ≥3 (Total (all cohorts) N = 17): 0 n (%) | Gamma‐glutamyltransferase increased, Any grade (Total (all cohorts) N = 17): 2 (11.8) n (%) | Gamma‐glutamyltransferase increased, Grade ≥3 (Total (all cohorts) N = 17): 0 n (%) | Headache, Any grade (Total (all cohorts) N = 17): 2 (11.8) n (%) | Headache, Grade ≥3 (Total (all cohorts) N = 17): 0 n (%) | Hypokalemia, Any grade (Total (all cohorts) N = 17): 2 (11.8) n (%) | Hypokalemia, Grade ≥3 (Total (all cohorts) N = 17): 0 n (%) | Hypophosphatemia, Any grade (Total (all cohorts) N = 17): 2 (11.8) n (%) | Hypophosphatemia, Grade ≥3 (Total (all cohorts) N = 17): 1 (5.9) n (%) | Insomnia, Any grade (Total (all cohorts) N = 17): 3 (17.6) n (%) | Insomnia, Grade ≥3 (Total (all cohorts) N = 17): 0 n (%) | Leukopenia, Any grade (Total (all cohorts) N = 17): 2 (11.8) n (%) | Leukopenia, Grade ≥3 (Total (all cohorts) N = 17): 2 (11.8) n (%) | Lymphopenia, Any grade (Total (all cohorts) N = 17): 2 (11.8) n (%) | Lymphopenia, Grade ≥3 (Total (all cohorts) N = 17): 1 (5.9) n (%) | Malaise, Any grade (Total (all cohorts) N = 17): 3 (17.6) n (%) | Malaise, Grade ≥3 (Total (all cohorts) N = 17): 0 n (%) | Myalgia, Any grade (Total (all cohorts) N = 17): 2 (11.8) n (%) | Myalgia, Grade ≥3 (Total (all cohorts) N = 17): 0 n (%) | Nasopharyngitis, Any grade (Total (all cohorts) N = 17): 2 (11.8) n (%) | Nasopharyngitis, Grade ≥3 (Total (all cohorts) N = 17): 0 n (%) | Nausea, Any grade (Total (all cohorts) N = 17): 3 (17.6) n (%) | Nausea, Grade ≥3 (Total (all cohorts) N = 17): 0 n (%) | Neutropenia, Any grade (Total (all cohorts) N = 17): 4 (23.5) n (%) | Neutropenia, Grade ≥3 (Total (all cohorts) N = 17): 4 (23.5) n (%) | Pharyngitis, Any grade (Total (all cohorts) N = 17): 2 (11.8) n (%) | Pharyngitis, Grade ≥3 (Total (all cohorts) N = 17): 0 n (%) | Pyrexia, Any grade (Total (all cohorts) N = 17): 2 (11.8) n (%) | Pyrexia, Grade ≥3 (Total (all cohorts) N = 17): 0 n (%) | Rash, Any grade (Total (all cohorts) N = 17): 6 (35.3) n (%) | Rash, Grade ≥3 (Total (all cohorts) N = 17): 0 n (%) | Thrombocytopenia, Any grade (Total (all cohorts) N = 17): 2 (11.8) n (%) | Thrombocytopenia, Grade ≥3 (Total (all cohorts) N = 17): 0 n (%) | Upper respiratory tract inflammation, Any grade (Total (all cohorts) N = 17): 2 (11.8) n (%) | Upper respiratory tract inflammation, Grade ≥3 (Total (all cohorts) N = 17): 0 n (%) | Vomiting, Any grade (Total (all cohorts) N = 17): 5 (29.4) n (%) | Vomiting, Grade ≥3 (Total (all cohorts) N = 17): 0 n (%) | Tirabrutinib‐induced lymphocytosis (all patients): no tirabrutinib‐induced lymphocytosis observed | Anemia, grade ≥3 (grade 3 or 4) (all patients N = 17): 11.8% | Leukopenia, grade ≥3 (grade 3 or 4) (all patients N = 17): 11.8% | Neutropenia, grade ≥3 (grade 3 or 4) (all patients N = 17): 23.5% | Patients who developed grade ≥3 AEs (all patients N = 17): 47.1% | Patients with serious AEs (all patients N = 17): 7 patients | Maximum tolerated dose (MTD) (cohorts 160, 320, 480 mg QD and 300 mg BID): not reached
